Activity calls are given as the source filed them. The calls are words filed in the database; no cut-off is given here.

For orientation: IC50 means the concentration needed to halve the response being measured.

Experiment [1] deals with T1, Mitogen-activated protein kinase 14 (Homo sapiens, UniProt Q16539). As to the kind of experiment: Binding affinity to p38alpha assessed as inhibition of ATF2 phosphorylation preincubated for 4 hrs.
Experiment [2] deals with T1, Mitogen-activated protein kinase 14.
The subject of a further experiment is Blood. As to the kind of experiment: Inhibition of LPS-induced TNFalpha production in human whole blood. Format: functional, tissue-based. In outline: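 LPS-stimulated TNFα production in whole blood from human donors; IC50 reported as geometric mean of 4–12 donor experiments, SD typically ±50% of the value.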
The test system of another experiment is THP-1. As to the kind of experiment: Inhibition of LPS-induced TNFalpha production in human THP1 cells. Format: functional, cell-based. The essentials: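 LPS-stimulated TNFα release from THP-1 cells; IC50 values are means of 2–4 experiments, SD for n > 2 typically ±50% of the value.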
The subject of the next experiment is Mus musculus. As to the kind of experiment: Inhibition of LPS-induced endotoxemia in mouse assessed as inhibition of TNFalpha production at 3 mg/kg, po. Format: functional. The essentials: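 Mouse LPS-induced endotoxemia model; compound given orally at 3 mg/kg, and TNFα production is measured and expressed as percent inhibition.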
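Wherever Tm is given: thermal denaturation measurement of the p38alpha–inhibitor complex, reporting its melting point as a readout of binding.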

T1 sequence (Q16539 whole entry): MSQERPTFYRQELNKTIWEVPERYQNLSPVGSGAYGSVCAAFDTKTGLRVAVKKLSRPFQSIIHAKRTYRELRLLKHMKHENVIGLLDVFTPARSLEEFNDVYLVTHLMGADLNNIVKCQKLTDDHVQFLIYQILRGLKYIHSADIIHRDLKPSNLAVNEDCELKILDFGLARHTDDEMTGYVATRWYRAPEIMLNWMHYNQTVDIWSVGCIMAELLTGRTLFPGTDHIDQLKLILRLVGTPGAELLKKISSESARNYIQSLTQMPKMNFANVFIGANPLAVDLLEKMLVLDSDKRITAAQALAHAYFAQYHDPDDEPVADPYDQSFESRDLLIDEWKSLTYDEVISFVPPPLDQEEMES

For the compound `COc1c(NC(=O)c2cc3ccccc3s2)cc(C(C)(C)C)cc1NS(C)(=O)=O`, the 50% inhibitory concentration (IC50) in experiment [1] came out at 2.7 µM. The Tm in experiment [2] was found to be 51.4 °C.

With `Cc1ncc(-c2ccc(C(C)(C)C)cc2NC(=O)Nc2ccc(-c3ccc(CN4CCOCC4)nc3)c3ccccc23)cn1`, the IC50 with Blood was 0.35 µM; in the experiment with THP-1, 0.029 µM. Also, the Tm in experiment [2] turned out to be 56.6 °C.

Turning to `Cc1ccc(-n2nc(C(C)(C)C)cc2NC(=O)Nc2ccc(OCCN3CCOCC3)c3ccccc23)cc1` [DORAMAPIMOD], the IC50 in the experiment on Blood came out at 0.78 µM; in the experiment with THP-1, 0.018 µM. Also, in the experiment with Mus musculus, the outcome was inactive.

As to `Cc1ccc(C(C)C)cc1NC(=O)Nc1ccc(-c2ccc(CN3CCOCC3)nc2)c2ccccc12`, inhibition in the experiment on THP-1 was half-maximal at 0.076 µM (IC50). Moreover, the Tm in experiment [2] is 52.3 °C.

On to `COc1c(N)cc(C(C)(C)C)cc1NC(=O)Nc1ccc(-c2ccc(CN3CCOCC3)nc2)c2ccccc12`, for which the IC50 in the experiment on Blood worked out at 0.022 µM; in the experiment with THP-1 it was 0.005 µM. Besides, the Tm in experiment [2] was 61.5 °C.

Consider `CCC(=O)Nc1cc(C(C)(C)C)cc(NC(=O)Nc2ccc(-c3ccc(CN4CCOCC4)nc3)c3ccccc23)c1OC`, for which the results for the IC50 in the experiment with Blood and in the experiment on THP-1 were 0.071 µM and 0.0051 µM, respectively. Besides, the Tm in experiment [2] came to 58.7 °C.

As to `COc1c(NC(=O)Nc2ccc(-c3ccc(CN4CCOCC4)nc3)c3ccccc23)cc(C(C)(C)C)cc1N(C)C(C)=O`, the 50% inhibitory concentration (IC50) in the experiment on Blood was 0.12 µM; with THP-1, 0.015 µM. The Tm in experiment [2] turned out to be 64.9 °C.

Take `COc1ccc(C(C)(C)C)cc1NC(=O)Nc1cccc2ccccc12`: in experiment [1], the 50% inhibitory concentration (IC50) came to 3.9 µM. For the same compound, in experiment [2], the Tm came out at 50.3 °C.

In the case of `Cn1nc(C(C)(C)C)cc1NC(=O)Nc1ccc(OCCN2CCOCC2)c2ccccc12`, the IC50 turned out to be 10 µM in the experiment on Blood and 0.14 µM with THP-1. Besides, the Tm in experiment [2] amounted to 54.5 °C.

As to `COc1c(NC(=O)c2cc3ccccc3o2)cc(C(C)(C)C)cc1NS(C)(=O)=O`, in experiment [1], the IC50 stood at 4.1 µM. Moreover, in experiment [2], the Tm is 48.8 °C.

Turning to `Cn1nc(C(C)(C)C)cc1NC(=O)Nc1ccc(-c2ccc(CN3CCOCC3)nc2)c2ccccc12`, the IC50 with Blood was found to be 0.23 µM; in the experiment on THP-1 it was 0.029 µM. For the same compound, the Tm in experiment [2] was determined as 57.9 °C.

On to `CNC(=O)c1cc(C(C)(C)C)cc(NC(=O)Nc2ccc(-c3ccc(CN4CCOCC4)nc3)c3ccccc23)c1OC`, for which the IC50 is 0.097 µM with Blood and 0.01 µM in the experiment on THP-1. Besides, the Tm in experiment [2] came to 65.6 °C.

`CCc1ccc(C(C)(C)C)cc1NC(=O)Nc1ccc(-c2ccc(CN3CCOCC3)nc2)c2ccccc12`: the IC50 in the experiment with Blood was determined as 0.7 µM; in the experiment with THP-1, 0.0088 µM. Besides, in experiment [2], the Tm amounted to 53.9 °C.

Regarding `Cc1ccc(-n2nc(C(C)(C)C)cc2NC(=O)Nc2ccc(-c3ccc(CN4CCOCC4)nc3)c3ccccc23)cc1`, the IC50 with Blood is 0.22 µM; with THP-1, 0.008 µM. The Tm in experiment [2] is 63.6 °C.

As to `COc1c(NC(=O)Nc2ccc(-c3ccc(CN4CCOCC4)nc3)c3ccccc23)cc(C(C)(C)C)cc1C(N)=O`, the values for the IC50 in the experiment on Blood and with THP-1 were 0.074 µM and 0.0094 µM, respectively. The Tm in experiment [2] turned out to be 65.5 °C.

`COc1c(NC(N)=O)cc(C(C)(C)C)cc1NC(=O)Nc1ccc(-c2ccc(CN3CCOCC3)nc2)c2ccccc12`: the results for the IC50 with Blood and in the experiment on THP-1 were 0.11 µM and 0.012 µM, respectively. Moreover, the Tm in experiment [2] came to 56.7 °C.

For the compound `Cc1ccc(C(C)(C)C)cc1NC(=O)Nc1ccc(-c2ccc(CN3CCOCC3)nc2)c2ccccc12`, the concentration for half-maximal inhibition (IC50) with Blood worked out at 0.18 µM; with THP-1, 0.0094 µM. Besides, the Tm in experiment [2] amounted to 54.6 °C.

Take `COc1ccc(C(C)(C)C)cc1NC(=O)c1cc2ccccc2s1`: in experiment [1], the 50% inhibitory concentration (IC50) is > 10 µM. In addition, the Tm in experiment [2] is 46.9 °C.

Turning to `COc1c(NC(C)=O)cc(C(C)(C)C)cc1NC(=O)Nc1ccc(-c2ccc(CN3CCOCC3)nc2)c2ccccc12`, the IC50 came to 0.035 µM in the experiment with Blood and 0.009 µM with THP-1. In addition, in experiment [2], the Tm was 63.6 °C.

Regarding `COc1c(NC(=O)Nc2cccc3ccccc23)cc(C(C)(C)C)cc1NS(C)(=O)=O`, in experiment [1], the IC50 was found to be 0.079 µM. Moreover, the Tm in experiment [2] was found to be 56.3 °C.

In the case of `COC(=O)Nc1cc(C(C)(C)C)cc(NC(=O)Nc2ccc(-c3ccc(CN4CCOCC4)nc3)c3ccccc23)c1OC`, the IC50 came out at 0.11 µM in the experiment on Blood and 0.0085 µM with THP-1. In experiment [2], the Tm turned out to be 58.1 °C.

With `COc1ccc(C(C)(C)C)cc1NC(=O)c1cc2ccccc2o1`, the IC50 in experiment [1] is > 10 µM. Also, the Tm in experiment [2] came to 46.2 °C.

Consider `Cc1ccc(C(C)(C)C)cc1NC(=O)Nc1ccc(OCCN2CCOCC2)c2ccccc12`, for which the IC50 in the experiment on Blood is > 10 µM; in the experiment with THP-1, 0.38 µM. Further, the Tm in experiment [2] came out at 52.7 °C.

In the case of `COc1c(NC(=O)Nc2ccc(-c3ccc(CN4CCOCC4)nc3)c3ccccc23)cc(C(C)(C)C)cc1C(=O)N(C)C`, the IC50 in the experiment with Blood is 0.097 µM; in the experiment on THP-1, 0.012 µM. Besides, in experiment [2], the Tm turned out to be 56.2 °C.

Source of the values: ChEMBL document CHEMBL1138470, “Discovery and characterization of the N-phenyl-N'-naphthylurea class of p38 kinase inhibitors” (Bioorg Med Chem Lett, 2009).
